Molecules are shown by their SMILES. A value given as a limit tells only on which side of the number the result lay.

In ChEMBL document CHEMBL1135783, “Selective agonists at group II metabotropic glutamate receptors: synthesis, stereochemistry, and molecular pharmacology of (S)- and (R)-2-amino-4-(4-hydroxy[1,2,5]thiadiazol-3-yl)butyric acid” (J Med Chem, 2002) one finds EC50 data, which are given here for 6 compounds.

The target in assay [1] is Metabotropic glutamate receptor 5 (Rattus norvegicus, UniProt P31424). Description: Compound was evaluated for the inhibitory activity against cloned Metabotropic glutamate receptor 5. Put shortly:
(§1)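 CHO cell lines stably expressing mGluR1α, mGluR2, mGluR4a or mGluR5a, grown at 37 °C in 5% CO2 in DMEM with reduced (S)-glutamine ([…]) and 10% dialyzed fetal calf serum. Cells were seeded 2 days before assay: 1.8 × 10^6 cells/well for inositol phosphate (PI hydrolysis) or 1.0 × 10^6 for cAMP formation. Antagonist activity was tested at 1 mM unless stated otherwise.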

In assay [2] the target is Metabotropic glutamate receptor 1 (Rattus norvegicus, UniProt P23385). Description: Compound was evaluated for the inhibitory activity against cloned Metabotropic glutamate receptor 1. The method, boiled down:
as §1

In assay [3] the target is Metabotropic glutamate receptor 2 (Rattus norvegicus, UniProt P31421). Put plainly: Compound was evaluated for the inhibitory activity against cloned Metabotropic glutamate receptor 2. The method, boiled down: as §1
Chain of Metabotropic glutamate receptor 2 (P31421 whole entry): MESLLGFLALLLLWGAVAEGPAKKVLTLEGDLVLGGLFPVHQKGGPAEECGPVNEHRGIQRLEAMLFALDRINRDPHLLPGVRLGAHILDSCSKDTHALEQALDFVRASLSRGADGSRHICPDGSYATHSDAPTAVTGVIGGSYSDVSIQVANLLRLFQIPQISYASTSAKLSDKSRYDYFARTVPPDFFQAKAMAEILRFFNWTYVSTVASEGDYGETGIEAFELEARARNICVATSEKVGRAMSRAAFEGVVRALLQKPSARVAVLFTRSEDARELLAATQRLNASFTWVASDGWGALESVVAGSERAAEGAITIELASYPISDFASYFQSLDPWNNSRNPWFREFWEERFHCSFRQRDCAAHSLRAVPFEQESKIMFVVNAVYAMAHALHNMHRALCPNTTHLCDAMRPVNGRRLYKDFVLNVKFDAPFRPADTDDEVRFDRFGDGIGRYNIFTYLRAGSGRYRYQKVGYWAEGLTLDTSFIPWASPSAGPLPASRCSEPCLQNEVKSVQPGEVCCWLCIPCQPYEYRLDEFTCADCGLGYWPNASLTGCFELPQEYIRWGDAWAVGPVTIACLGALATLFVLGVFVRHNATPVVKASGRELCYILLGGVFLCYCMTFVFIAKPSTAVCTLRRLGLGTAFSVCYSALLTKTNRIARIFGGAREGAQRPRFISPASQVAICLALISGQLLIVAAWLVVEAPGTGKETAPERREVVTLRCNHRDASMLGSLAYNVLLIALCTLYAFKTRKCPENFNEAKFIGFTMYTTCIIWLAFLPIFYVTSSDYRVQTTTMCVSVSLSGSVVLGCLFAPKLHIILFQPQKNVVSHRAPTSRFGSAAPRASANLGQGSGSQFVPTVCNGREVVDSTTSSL
Assay [4] has as its target Metabotropic glutamate receptor 4 (Rattus norvegicus, UniProt P31423). Description: Compound was evaluated for the inhibitory activity against cloned Metabotropic glutamate receptor 4. The method, boiled down: as §1

Chain of Metabotropic glutamate receptor 1 (P23385 whole entry): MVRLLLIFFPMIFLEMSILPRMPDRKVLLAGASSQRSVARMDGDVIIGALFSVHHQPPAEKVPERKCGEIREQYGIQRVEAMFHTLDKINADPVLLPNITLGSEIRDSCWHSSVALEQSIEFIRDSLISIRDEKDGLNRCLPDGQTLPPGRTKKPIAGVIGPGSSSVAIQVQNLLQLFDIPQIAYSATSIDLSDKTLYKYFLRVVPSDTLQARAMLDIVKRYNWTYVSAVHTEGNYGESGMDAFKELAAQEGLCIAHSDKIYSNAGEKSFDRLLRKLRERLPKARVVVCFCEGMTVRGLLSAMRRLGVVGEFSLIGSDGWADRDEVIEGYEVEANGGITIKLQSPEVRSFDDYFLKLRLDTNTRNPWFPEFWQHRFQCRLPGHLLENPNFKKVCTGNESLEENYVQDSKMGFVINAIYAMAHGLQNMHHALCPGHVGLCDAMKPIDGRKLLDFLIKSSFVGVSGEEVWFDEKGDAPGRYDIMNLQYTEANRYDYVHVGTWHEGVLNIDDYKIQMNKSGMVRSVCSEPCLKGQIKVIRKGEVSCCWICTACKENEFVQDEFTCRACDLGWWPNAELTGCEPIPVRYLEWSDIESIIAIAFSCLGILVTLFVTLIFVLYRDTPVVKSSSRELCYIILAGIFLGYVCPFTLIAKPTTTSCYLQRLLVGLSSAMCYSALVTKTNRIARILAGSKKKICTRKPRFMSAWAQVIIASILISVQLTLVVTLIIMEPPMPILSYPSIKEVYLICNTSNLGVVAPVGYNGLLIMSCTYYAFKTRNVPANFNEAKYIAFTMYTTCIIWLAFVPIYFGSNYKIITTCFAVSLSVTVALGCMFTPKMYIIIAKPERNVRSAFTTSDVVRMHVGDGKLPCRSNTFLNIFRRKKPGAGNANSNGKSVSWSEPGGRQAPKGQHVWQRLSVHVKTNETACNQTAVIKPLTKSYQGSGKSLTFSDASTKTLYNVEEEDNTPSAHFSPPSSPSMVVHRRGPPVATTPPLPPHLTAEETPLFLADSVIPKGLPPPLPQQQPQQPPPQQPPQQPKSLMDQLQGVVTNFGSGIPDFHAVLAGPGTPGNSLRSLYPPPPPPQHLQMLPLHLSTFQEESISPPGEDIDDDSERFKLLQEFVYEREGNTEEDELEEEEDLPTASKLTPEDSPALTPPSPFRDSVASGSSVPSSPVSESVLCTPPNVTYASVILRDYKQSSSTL
Chain of Metabotropic glutamate receptor 5 (P31424 whole entry): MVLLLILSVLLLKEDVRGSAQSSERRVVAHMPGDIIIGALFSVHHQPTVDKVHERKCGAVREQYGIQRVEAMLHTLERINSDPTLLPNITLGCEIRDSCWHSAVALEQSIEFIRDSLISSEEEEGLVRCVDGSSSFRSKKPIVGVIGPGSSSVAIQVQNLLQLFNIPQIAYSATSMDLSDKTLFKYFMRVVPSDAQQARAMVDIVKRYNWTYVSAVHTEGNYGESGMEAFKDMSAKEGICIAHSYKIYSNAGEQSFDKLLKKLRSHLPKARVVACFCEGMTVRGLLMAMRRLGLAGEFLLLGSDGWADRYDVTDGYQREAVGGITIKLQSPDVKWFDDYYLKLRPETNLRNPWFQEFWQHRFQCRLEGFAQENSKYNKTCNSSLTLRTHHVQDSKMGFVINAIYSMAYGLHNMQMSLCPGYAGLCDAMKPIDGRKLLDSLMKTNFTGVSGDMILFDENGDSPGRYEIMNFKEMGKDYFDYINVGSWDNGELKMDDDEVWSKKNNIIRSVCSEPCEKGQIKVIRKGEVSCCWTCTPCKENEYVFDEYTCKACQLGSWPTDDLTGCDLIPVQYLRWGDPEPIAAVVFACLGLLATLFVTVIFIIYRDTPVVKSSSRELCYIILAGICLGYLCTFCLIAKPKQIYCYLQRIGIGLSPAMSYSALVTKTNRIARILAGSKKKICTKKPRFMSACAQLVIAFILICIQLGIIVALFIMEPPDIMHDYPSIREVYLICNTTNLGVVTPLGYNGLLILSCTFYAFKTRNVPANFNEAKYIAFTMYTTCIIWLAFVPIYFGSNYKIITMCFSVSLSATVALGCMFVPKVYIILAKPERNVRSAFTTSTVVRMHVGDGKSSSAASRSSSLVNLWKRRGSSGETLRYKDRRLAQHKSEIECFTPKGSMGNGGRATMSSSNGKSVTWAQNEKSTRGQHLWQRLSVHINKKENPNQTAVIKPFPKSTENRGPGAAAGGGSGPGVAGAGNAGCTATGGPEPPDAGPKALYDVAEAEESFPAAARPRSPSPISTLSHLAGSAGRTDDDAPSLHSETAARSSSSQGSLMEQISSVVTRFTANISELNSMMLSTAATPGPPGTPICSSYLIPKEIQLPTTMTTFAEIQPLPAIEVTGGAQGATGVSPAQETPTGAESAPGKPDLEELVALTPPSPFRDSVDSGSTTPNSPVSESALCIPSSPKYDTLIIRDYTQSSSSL
Chain of Metabotropic glutamate receptor 4 (P31423 whole entry): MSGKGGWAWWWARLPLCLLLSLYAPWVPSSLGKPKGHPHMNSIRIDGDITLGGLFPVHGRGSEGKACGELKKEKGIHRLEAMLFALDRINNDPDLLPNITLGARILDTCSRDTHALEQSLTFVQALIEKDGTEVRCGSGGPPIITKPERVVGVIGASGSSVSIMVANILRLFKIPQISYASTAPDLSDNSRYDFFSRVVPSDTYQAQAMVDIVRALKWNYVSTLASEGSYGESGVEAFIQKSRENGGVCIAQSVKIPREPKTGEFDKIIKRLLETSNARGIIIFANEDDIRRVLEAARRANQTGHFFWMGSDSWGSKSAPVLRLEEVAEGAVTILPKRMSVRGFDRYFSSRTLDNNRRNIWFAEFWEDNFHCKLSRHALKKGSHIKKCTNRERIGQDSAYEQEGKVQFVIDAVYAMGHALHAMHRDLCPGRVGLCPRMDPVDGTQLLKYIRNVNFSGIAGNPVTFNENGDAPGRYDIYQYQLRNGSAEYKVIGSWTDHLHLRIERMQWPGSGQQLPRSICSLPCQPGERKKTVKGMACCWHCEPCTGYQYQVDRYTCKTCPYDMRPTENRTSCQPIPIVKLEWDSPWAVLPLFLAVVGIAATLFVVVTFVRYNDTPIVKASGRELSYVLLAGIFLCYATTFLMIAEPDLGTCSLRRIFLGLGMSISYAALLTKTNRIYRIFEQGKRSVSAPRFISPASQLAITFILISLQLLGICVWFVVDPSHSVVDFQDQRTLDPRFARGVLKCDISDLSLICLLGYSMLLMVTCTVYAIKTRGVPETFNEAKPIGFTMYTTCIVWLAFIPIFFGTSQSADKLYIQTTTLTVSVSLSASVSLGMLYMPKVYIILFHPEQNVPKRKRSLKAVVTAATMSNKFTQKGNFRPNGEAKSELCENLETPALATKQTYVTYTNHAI

`N[C@@H](CCCC(=O)O)C(=O)O` [(S)-2-AMINOADIPIC ACID] had an EC50 in assay [1] of over 1000 µM.

As to `N[C@@H](Cc1cc(=O)[nH]o1)C(=O)O`, the EC50 is 250 µM in assay [2], 490 µM in assay [1], over 1000 µM in assay [3] and over 1000 µM in assay [4].

Take `N[C@H](CCc1nsnc1O)C(=O)O`: the EC50 in assay [2], in assay [1] and in assay [4] was over 1000 µM each time.

In the case of `N[C@H](Cc1cc(=O)[nH]o1)C(=O)O`, the EC50 in assay [2], in assay [1], in assay [3] and in assay [4] was over 1000 µM each time.

Regarding `N[C@@H](CCC(=O)O)C(=O)O` [GLUTAMIC ACID], the half-maximal effective concentration (EC50) in assay [4] amounted to 12 µM.

For the compound `N[C@@H](CCc1nsnc1O)C(=O)O`, the EC50 in assay [2] was over 1000 µM; in assay [1], 190 µM; in assay [4], over 1000 µM.

As a reminder, the EC50 is the concentration giving half of the maximal effect.
